These results are taken from ChEMBL document CHEMBL1125285, “Gastrin releasing peptide antagonists with improved potency and stability” (J Med Chem, 1991).

Assay [1] addresses Gastrin-releasing peptide receptor (Mus musculus, UniProt P21729). Put plainly: Inhibition against Swiss 3T3 murine fibroblast cells. Type of assay: functional, cell-based. A digest of the protocol: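 Competitive binding on confluent Swiss 3T3 monolayers grown in DMEM with 10% FBS and 2 mM glutamine. [3H-Phe15]GRP-15-27 amide used at 2 nM final, at 15 °C for 1–2 h. Nonspecific binding defined with excess unlabeled GRP. Run in triplicate in at least two trials; mean IC50 reported.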

Assay [2] is described as follows: Compound was evaluated for mitogenic stimulation against Swiss 3T3 murine fibroblast cells. Type of assay: functional, cell-based, Mus musculus. A digest of the protocol:
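Confluent Swiss 3T3 monolayers held in serum-free DMEM for 48 h, then peptide and 23 nM [3H]thymidine added. After 48 h more, cells detached with trypsin/5 mM EDTA and filter-harvested to measure [3H]thymidine uptake. EC50 is the mean of at least two independent experiments.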

Each structure is given as a SMILES string. Non-standard residues stand in square brackets, D forms with d. Residues, ends and D or L forms follow the SMILES beside them. *: point of attachment. NHCH(iBu)2 = CC(C)CC(CC(C)C)N*; X1 = CC(C)CCOC[C@H](CC(C)C)N*; X11 = CCCCC[C@@H](CC(C)C)N*; Leu(ol) = CC(C)C[C@H](N)CO; X10 = CCCOC[C@H](CC(C)C)N*; X4 = CCCCCC[C@H](CC(C)C)N*; X12 = CCCC[C@H](CC(C)C)N*; X8 = CCCC[C@@H](CC(C)C)N*; X5 = CCOC[C@H](CC(C)C)N*; X9 = CCC[C@@H](CC(C)C)N*; X3 = COC[C@H](CC(C)C)N*; X6 = CCC[C@H](CC(C)C)N*; X2 = CCCCC(CCCC)N*

Gastrin-releasing peptide receptor, sequence (P21729 whole entry): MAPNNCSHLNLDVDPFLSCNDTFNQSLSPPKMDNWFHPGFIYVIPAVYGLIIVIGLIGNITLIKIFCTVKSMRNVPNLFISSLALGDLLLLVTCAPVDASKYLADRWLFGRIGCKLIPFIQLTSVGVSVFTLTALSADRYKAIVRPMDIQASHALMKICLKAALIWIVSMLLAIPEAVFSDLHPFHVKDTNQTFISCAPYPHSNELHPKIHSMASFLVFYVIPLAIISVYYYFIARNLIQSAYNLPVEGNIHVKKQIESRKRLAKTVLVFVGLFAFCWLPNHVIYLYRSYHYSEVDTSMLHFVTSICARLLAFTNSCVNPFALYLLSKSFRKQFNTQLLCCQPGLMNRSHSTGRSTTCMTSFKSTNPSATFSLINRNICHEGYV

Regarding `CCOC[C@H](CC(C)C)NC(=O)[C@H](Cc1c[nH]cn1)NC(=O)[C@H](C)NC(=O)[C@@H](NC(=O)[C@H](C)NC(=O)[C@H](Cc1c[nH]c2ccccc12)NC(=O)[C@H](Cc1c[nH]cn1)NC(C)=O)C(C)C`, the half-inhibitory concentration (IC50) (commonly the point on the concentration scale where inhibition reaches its midpoint) in assay [1] came to 410 nM.

In turn, `CC(=O)N[C@@H](Cc1c[nH]cn1)C(=O)N[C@@H](Cc1c[nH]c2ccccc12)C(=O)N[C@@H](C)C(=O)N[C@H](C(=O)NCC(=O)N[C@@H](Cc1c[nH]cn1)C(=O)N[C@H](COCCC(C)C)CC(C)C)C(C)C` (Ac-HWAVGH-X1) displayed a half-inhibitory concentration (IC50) in assay [1] of 11 nM.

`CC(=O)N[C@@H](Cc1c[nH]cn1)C(=O)N[C@@H](Cc1c[nH]c2ccccc12)C(=O)N[C@@H](C)C(=O)N[C@H](C(=O)NCC(=O)N[C@@H](Cc1c[nH]cn1)C(=O)N[C@H](CO)CC(C)C)C(C)C` (Ac-HWAVGH[Leu(ol)]) yielded a 50% inhibitory concentration (IC50) in assay [1] of 81 nM.

In assay [1], `CC(=O)N[C@@H](Cc1c[nH]cn1)C(=O)N[C@@H](Cc1c[nH]c2ccccc12)C(=O)N[C@@H](C)C(=O)N[C@H](C(=O)NCC(=O)N[C@@H](Cc1c[nH]cn1)C(=O)NC(CC(C)C)CC(C)C)C(C)C` (Ac-HWAVGH-{NHCH(iBu)2}) yielded a half-maximal inhibitory concentration (IC50) of 1.2 nM.

For `CCCC[C@H](CC(C)C)NC(=O)[C@H](Cc1cnc[nH]1)NC(=O)CNC(=O)[C@@H](NC(=O)[C@H](C)NC(=O)[C@H](Cc1c[nH]c2ccccc12)NC(=O)[C@H](Cc1cnc[nH]1)NC(C)=O)C(C)C` (Ac-HWAVGH-X12), the concentration for half-maximal inhibition (IC50) in assay [1] was determined as 1.4 nM.

Regarding `CCC[C@@H](CC(C)C)NC(=O)[C@H](Cc1c[nH]cn1)NC(=O)CNC(=O)[C@@H](NC(=O)[C@H](C)NC(=O)[C@H](Cc1c[nH]c2ccccc12)NC(=O)[C@H](Cc1c[nH]cn1)NC(C)=O)C(C)C` (Ac-HWAVGH-X9), the IC50 in assay [1] worked out at 4.9 nM.

Compound `CSCC[C@H](NC(=O)[C@H](CC(C)C)NC(=O)[C@H](Cc1c[nH]cn1)NC(=O)[C@H](C)NC(=O)[C@@H](NC(=O)[C@H](C)NC(=O)[C@H](Cc1c[nH]c2ccccc12)NC(=O)[C@H](Cc1c[nH]cn1)NC(C)=O)C(C)C)C(N)=O` registered a half-inhibitory concentration (IC50) in assay [1] of 180 nM. Moreover, the half-maximal effective concentration (EC50) (as a rule, the midpoint of the concentration-response curve) in assay [2] was 20 nM.

Compound `CSCC[C@H](NC(=O)[C@H](CC(C)C)NC(=O)[C@H](Cc1c[nH]cn1)NC(=O)CNC(=O)[C@@H](NC(=O)[C@H](C)NC(=O)[C@H](Cc1c[nH]c2ccccc12)NC(=O)[C@H](Cc1c[nH]cn1)NC(C)=O)C(C)C)C(N)=O` yielded an IC50 in assay [1] of 1.8 nM. The same compound had a concentration giving a half-maximal response (EC50) in assay [2] of 0.2 nM.

`CCOC[C@H](CC(C)C)NC(=O)[C@H](Cc1c[nH]cn1)NC(=O)CNC(=O)[C@@H](NC(=O)[C@H](C)NC(=O)[C@H](Cc1c[nH]c2ccccc12)NC(=O)[C@H](Cc1c[nH]cn1)NC(C)=O)C(C)C` (Ac-HWAVGH-X5) had an IC50 in assay [1] of 6.2 nM.

Take `CCCC[C@@H](CC(C)C)NC(=O)[C@H](Cc1c[nH]cn1)NC(=O)CNC(=O)[C@@H](NC(=O)[C@H](C)NC(=O)[C@H](Cc1c[nH]c2ccccc12)NC(=O)[C@H](Cc1c[nH]cn1)NC(C)=O)C(C)C` (Ac-HWAVGH-X8): in assay [1], the IC50 amounted to 2.4 nM.

In assay [1], `CSCC[C@H](NC(=O)[C@H](CC(C)C)NC(=O)[C@H](Cc1c[nH]cn1)NC(=O)CNC(=O)[C@@H](NC(=O)[C@H](C)NC(=O)[C@H](Cc1c[nH]c2ccccc12)NC(=O)[C@H](Cc1c[nH]cn1)NC(=O)C(C)(C)C)C(C)C)C(N)=O` yielded a concentration for half-maximal inhibition (IC50) of 4.1 nM. In assay [2], this compound yielded an EC50 of 0.2 nM.

The compound `CCCCCC[C@H](CC(C)C)NC(=O)[C@H](Cc1c[nH]cn1)NC(=O)CNC(=O)[C@@H](NC(=O)[C@H](C)NC(=O)[C@H](Cc1c[nH]c2ccccc12)NC(=O)[C@H](Cc1c[nH]cn1)NC(C)=O)C(C)C` (Ac-HWAVGH-X4) showed an IC50 in assay [1] of 2.8 nM.

In assay [1], `COC[C@H](CC(C)C)NC(=O)[C@H](Cc1c[nH]cn1)NC(=O)CNC(=O)[C@@H](NC(=O)[C@H](C)NC(=O)[C@H](Cc1c[nH]c2ccccc12)NC(=O)[C@H](Cc1c[nH]cn1)NC(C)=O)C(C)C` (Ac-HWAVGH-X3) had a 50% inhibitory concentration (IC50) of 8.3 nM.

In assay [1], `CCC[C@H](CC(C)C)NC(=O)[C@H](Cc1cnc[nH]1)NC(=O)CNC(=O)[C@@H](NC(=O)[C@H](C)NC(=O)[C@H](Cc1c[nH]c2ccccc12)NC(=O)[C@H](Cc1cnc[nH]1)NC(C)=O)C(C)C` (Ac-HWAVGH-X6) had an IC50 of 2.6 nM.

In assay [1], `CCCCC[C@@H](CC(C)C)NC(=O)[C@H](Cc1c[nH]cn1)NC(=O)CNC(=O)[C@@H](NC(=O)[C@H](C)NC(=O)[C@H](Cc1c[nH]c2ccccc12)NC(=O)[C@H](Cc1c[nH]cn1)NC(C)=O)C(C)C` (Ac-HWAVGH-X11) showed a concentration for half-maximal inhibition (IC50) of 11 nM.

In assay [1], `CCCCC(CCCC)NC(=O)[C@H](Cc1cnc[nH]1)NC(=O)CNC(=O)[C@@H](NC(=O)[C@H](C)NC(=O)[C@H](Cc1c[nH]c2ccccc12)NC(=O)[C@H](Cc1cnc[nH]1)NC(C)=O)C(C)C` (Ac-HWAVGH-X2) displayed an IC50 of 3.3 nM.

For the compound `CCCOC[C@H](CC(C)C)NC(=O)[C@H](Cc1c[nH]cn1)NC(=O)CNC(=O)[C@@H](NC(=O)[C@H](C)NC(=O)[C@H](Cc1c[nH]c2ccccc12)NC(=O)[C@H](Cc1c[nH]cn1)NC(C)=O)C(C)C` (Ac-HWAVGH-X10), half-maximal inhibition in assay [1] (IC50) required 3.2 nM.

Turning to `CSCC[C@H](NC(=O)[C@H](CC(C)C)NC(=O)[C@H](Cc1c[nH]cn1)NC(=O)[C@@H](C)NC(=O)[C@@H](NC(=O)[C@H](C)NC(=O)[C@H](Cc1c[nH]c2ccccc12)NC(=O)[C@H](Cc1c[nH]cn1)NC(C)=O)C(C)C)C(N)=O`, half-maximal inhibition in assay [1] (IC50) was put at 3.2 nM. Further, in assay [2], the concentration for a half-maximal effect (EC50) amounted to 0.2 nM.

In turn, `CCOC[C@H](CC(C)C)NC(=O)[C@H](Cc1c[nH]cn1)NC(=O)[C@@H](C)NC(=O)[C@@H](NC(=O)[C@H](C)NC(=O)[C@H](Cc1c[nH]c2ccccc12)NC(=O)[C@H](Cc1c[nH]cn1)NC(C)=O)C(C)C` came in with an IC50 in assay [1] of 5 nM.
